Source: PubChem BioAssay
The list is not random: actives were taken first. Their share in the collection is about 3%.
HTR1E antagonist = antagonists of human 5-HT1E serotonin receptor; P28566; CHO 5-HT1E Ga15 NFAT-bla reporter, FRET, antagonist; inhibition, % at 6 µM; actives 0.99% (n = 65,000); AID 571;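 active = inhibition above a set limit, the mean inhibition across every tested compound plus 3 SD, cut at about 29% in these data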;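 also: signal is the 460 over 535 nm emission ratio of beta-lactamase substrate; 0% = agonist plus DMSO wells and 100% = wells without agonist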
5HT1E ag = 5-HT1E (human) receptor agonism. P28566. CHO 5-HT1E Ga15 NFAT-bla reporter, FRET; 0% DMSO wells, 100% control agonist wells. activation, % at 6 µM. actives 0.69% (n = 65,000). AID 574;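 active = activation above a set limit, the screen-wide mean activation plus 3 SD, cut at about 8.5% in these data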;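 also: 100% = positive control agonist at 1 µM giving full maximal response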
5HT1a ag = activates the human 5-HT1a serotonin receptor | actives 0.56% (n = 65,000) | CHO 5-HT1a Ga15 NFAT-bla reporter, FRET ratio; 0% basal, 100% maximal reference agonist | activation, % at 10 µM | P08908 | AID 567;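 active = activation above the screen-wide mean activation plus 3 SD, cut at about 19% in these data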;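 also: 0% = DMSO wells and 100% = 5-CT at EC100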
S1P1 ag-PAM = activates or potentiates agonism at human S1P1 receptor; P21453; S1P1 CRE-bla cells, forskolin, beta-lactamase FRET, potentiator mode; S1P1 agonist co-added at EC20, 2 nM; 100% = saturating reference agonist, 0% = basal; activation, % at 9.5 µM; actives 0.57% (n = 56,000); AID 449;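 active = activation above a cutoff set at the mean activation of all tested compounds plus 3 SD, cut at about 54% in these data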;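 also: forskolin at 4 µM as EC80 and the EC20 agonist is SEW2871; 100% = SEW2871 at its EC100 plus forskolin at EC80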
Target sequence (P21453 whole entry, looked up): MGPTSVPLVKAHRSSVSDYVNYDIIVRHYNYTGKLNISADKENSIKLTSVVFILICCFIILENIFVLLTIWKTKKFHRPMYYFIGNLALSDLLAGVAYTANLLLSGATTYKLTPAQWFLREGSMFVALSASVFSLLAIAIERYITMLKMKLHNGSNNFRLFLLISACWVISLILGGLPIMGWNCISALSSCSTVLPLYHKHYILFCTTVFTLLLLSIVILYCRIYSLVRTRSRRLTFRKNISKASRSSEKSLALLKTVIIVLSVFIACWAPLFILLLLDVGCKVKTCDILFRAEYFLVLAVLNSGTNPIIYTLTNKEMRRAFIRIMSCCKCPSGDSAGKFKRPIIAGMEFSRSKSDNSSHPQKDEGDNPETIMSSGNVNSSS
S1P3 agonist = S1P3 (human) receptor agonism | Q99500 | S1P3 NFAT-BLA reporter cells, FRET ratio; relative to 1 µM S1P, basal subtracted | activation, % at 4.5 µM | actives 0.1% (n = 60,000) | AID 373;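 active = activation above the screen-wide mean plus 3 SD, cut at about 4.5% in these data, passing the limit was not always enough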
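Benchmarks: high control 1 µM S1P / System: stable CHO line with human S1P3, Gα16, NFAT-BLA reporter / Dosing: single compound concentration, 4.5 µM final / Timing: 4 h compound at 37 °C, 2 h substrate at RT / Measured by: FRET β-lactamase substrate fluorescence, excitation 405 nm, 460/535 nm emission ratio, background-subtracted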
5HT1a antag = antagonists of human 5-HT1a serotonin receptor; CHO 5-HT1a Ga15 NFAT-bla reporter, antagonist mode; inhibition, % at 10 µM; actives 0.68% (n = 62,000);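 active = inhibition above the mean of all tested compounds plus 3 SD, cut at about 43% in these data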;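 also: receptor stimulated by 5-CT agonist at 100 nM near EC80; beta-lactamase reporter measured by ratiometric fluorescence of a cleavable substrate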
* = called active by the depositor; x = no result given.

SMILES | HTR1E antagonist | 5HT1E ag | 5HT1a ag | S1P1 ag-PAM | S1P3 agonist | 5HT1a antag
Cc1ccc(CNc2cc(-c3nn4c(C)nnc4s3)ccc2C)s1 | 14.5 | 0.8 | 2.3 | -61.0 | -1.4 | 5.4
Cn1c(Cl)nc2c1c(=O)n(Cc1cccc(Br)c1)c(=O)n2C | 3.6 | -0.8 | 36.3* | 20.3 | -4.0 | x
Cc1ccc(C(C)C)c(OCc2ccc(-c3nnco3)cc2)c1 | 16.1 | -1.2 | -1.4 | 97.9* | -1.6 | 10.0
COc1ccc2c(c1)CCc1c(C(=O)NC3CCCCC3)noc1-2 | -12.2 | -1.1 | -0.5 | 93.9 | -1.3 | -2.6
CCOc1cc(C)c(S(=O)(=O)Nc2ccc(Cl)cn2)cc1C | 7.3 | 27.0* | -2.2 | 25.9 | -0.4 | 11.9
Cc1cccc(OCC(=O)OCC(=O)c2c(N)n(C)c(=O)n(C)c2=O)c1 | 2.0 | -1.1 | -2.5 | -0.4 | 0.3 | -10.7
O=C(NCCOc1nc(N2CCCCC2)nc(N2CCOCC2)n1)Nc1ccccc1 | 1.5 | 1.7 | 1.4 | x | -0.8 | 1.0
Cc1cccc2cc3c(nc12)SC(=NCC1CCCO1)N(Cc1ccco1)C3 (centres undefined) | 31.6* | 0.9 | -3.4 | -3.6 | -0.5 | 57.2*
O=C(Cn1cc2c(n1)CCCCC2)NC1CCN(Cc2ccccc2)CC1 | -0.6 | 0.5 | 28.5* | -9.4 | 0.6 | 7.0
COC(=O)c1cnn2c(C)c(Cc3cccc(F)c3)c(C)nc12 | 29.9* | 1.0 | 2.7 | -13.1 | -0.9 | -8.4
Cc1ccc(Nc2nc(N3CCOCC3)nc(N3CCOCC3)n2)cc1 | -12.7 | 1.1 | 0.2 | -22.8 | 1.1 | 7.5
CC(C)c1cc(C(F)(F)F)n2nc(C(=O)Nc3ccc4c(c3)OCO4)cc2n1 | 23.6 | 0.3 | 1.3 | 101.5* | 0.3 | 12.6
COc1ccc(-c2cnnn2-c2ccc(NC(=O)c3ccco3)cc2)cc1OC | 47.0* | -0.3 | 0.7 | x | x | 7.3
COc1ccc(N2CCn3c2nc2c3c(=O)n(CCCc3ccccc3)c(=O)n2C)cc1 | -1.5 | 1.0 | -0.4 | -0.5 | -0.4 | 3.3
COc1ccc(C2CC(=O)C(C=NCCN3CCN(C(C)=O)CC3)=C(O)C2)cc1OC (centres undefined) | 0.0 | 0.5 | -1.8 | -7.8 | -0.9 | -17.0
O=C1NC(=O)c2cc(NC(=O)C3CCCCC3)ccc21 | 4.1 | -0.8 | -1.2 | -0.5 | 0.2 | -8.2
Cc1cc(C(=O)OCC(=O)Nc2ccc(F)cc2F)c(C)o1 | -4.3 | -0.6 | -1.4 | -11.9 | -0.1 | -6.8
CC(=O)Nc1cccc(NC(=O)CCCC(=O)O)c1 | 3.7 | 28.3* | -3.0 | -21.0 | -1.2 | 4.7
c1ccc(-c2noc(CN3CCN(c4ccccc4)CC3)n2)cc1 | -4.8 | -0.4 | -0.7 | -6.9 | -1.1 | 6.5
Cc1ccc(-c2nnc(SCC(=O)Nc3ccccc3F)o2)cc1 | -2.6 | -0.3 | -2.3 | -4.1 | 0.5 | 4.8
Cc1cccc(NC(=O)C2CCCN(c3nc(C)cc(C)n3)C2)c1 (centres undefined) | -5.7 | 13.2* | 0.3 | -9.6 | -0.1 | -2.0
Cc1cnc(C(=O)Nc2cccc3cccnc23)cn1 | -0.2 | -0.5 | 2.9 | -6.3 | -0.2 | -4.7
CC(C)COC(=O)NCCCOC(=O)Nc1ccccc1 | -3.1 | -0.1 | 224.5* | 0.3 | -1.4 | 17.6
COc1cc(OC)cc(C(=O)N2CCC(N3CCCCCC3)CC2)c1 | -3.9 | -0.8 | -0.9 | -4.8 | -5.0 | x
COC(=O)c1ccccc1NC(=O)CN1CCC(NC(=O)c2ccccc2C)CC1 | -3.7 | 0.2 | 2.3 | -3.0 | -0.8 | -6.0
COc1ccc(C(O)C(CN2CCOCC2)c2ccccc2)cc1F (centres undefined) | -1.2 | 0.0 | -0.4 | -3.6 | -0.1 | -7.2
Cc1c(C(=O)O)[nH]c2c1C(=O)CC(c1ccccc1)C2 (centres undefined) | 4.9 | 0.2 | 0.3 | x | x | -11.6
CC(=O)OCC(=O)c1ccc2ccn(C(C)=O)c2c1 | -4.5 | 0.0 | -2.4 | 8.6 | -0.2 | 1.7
Cc1c(C(=O)OCC2CCCO2)[nH]c2c1C(=O)CC(c1ccco1)C2 (centres undefined) | 8.7 | -0.6 | -5.2 | 2.3 | -0.3 | 15.3
CCOC(=O)N1CCC(Nc2c(-c3ccc(C)c(C)c3)c(=O)c2=O)CC1 | 1.3 | -0.2 | -2.8 | 19.6 | 0.7 | 2.6
